Test results from PMC2914798 (Biochimica et biophysica acta, 2010).
[ ]: non-standard residue; d: D form. The star is where a group is joined. Dnp = O=[N+]([O-])c1ccc(*)c([N+](=O)[O-])c1; Mca = COc1ccc2c(CC(=O)*)cc(=O)oc2c1

Columns and labels:
Type in all cases: biochemical
Cath D [1] = biological target: T1, Cath D (Homo sapiens, UniProt P07339); assay: Enzyme digestion and cleavage site identification, Cath D; settings: high dose of Cath D, overnight hydrolysis; data not shown
Cath E = biological target: T2, Cath E (Homo sapiens, UniProt P14091); assay: Michaelis-Menten kinetics of substrate e hydrolysis by Cath E; settings: 6.8 nM Cath E, 50 mM sodium acetate pH 4.0, 10 minutes, 37 °C
T2 sequence (P14091 54-396): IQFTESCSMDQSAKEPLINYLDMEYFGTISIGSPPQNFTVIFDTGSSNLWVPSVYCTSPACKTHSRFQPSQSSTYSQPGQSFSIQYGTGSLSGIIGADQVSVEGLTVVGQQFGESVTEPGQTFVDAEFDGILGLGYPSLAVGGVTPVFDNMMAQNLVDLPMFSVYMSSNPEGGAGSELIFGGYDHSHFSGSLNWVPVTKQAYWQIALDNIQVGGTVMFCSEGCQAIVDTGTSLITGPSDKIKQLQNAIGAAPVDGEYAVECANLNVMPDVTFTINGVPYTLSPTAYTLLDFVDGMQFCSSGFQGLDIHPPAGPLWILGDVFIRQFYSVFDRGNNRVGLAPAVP
Summary of the method: (§1)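 Intramolecularly quenched Mca/Dnp FRET peptide, 5–100 µM, in 50 mM sodium acetate pH 4.0, with Cath E at 2.3, 4.5 or 6.8 nM, or Cath D up to 54 nM. Fluorescence (ex 340/em 405 nm) followed over 10 min. Initial velocity taken from the linear-phase slope. Vmax and Km from linear regression of the Hanes-Woolf plot (S/v vs S); kcat = Vmax/[Cath E]. Triplicate.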

Cath D [2] = biological target: T1, Cath D; assay: Kinetics of substrate e hydrolysis by Cath D
Summary of the method: as §1

T1 sequence (P07339 65-412): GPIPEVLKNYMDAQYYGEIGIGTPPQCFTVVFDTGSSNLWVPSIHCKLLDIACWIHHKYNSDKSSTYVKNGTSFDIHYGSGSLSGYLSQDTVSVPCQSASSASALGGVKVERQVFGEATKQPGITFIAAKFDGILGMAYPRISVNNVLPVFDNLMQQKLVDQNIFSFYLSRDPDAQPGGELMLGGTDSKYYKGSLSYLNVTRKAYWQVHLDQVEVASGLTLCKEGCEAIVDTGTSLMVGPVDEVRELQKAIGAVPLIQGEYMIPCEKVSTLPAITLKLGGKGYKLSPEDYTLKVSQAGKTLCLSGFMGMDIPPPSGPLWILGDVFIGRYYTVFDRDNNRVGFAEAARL

## Mca-AGFSLPAK(Dnp)[dR]-NH2 (SMILES COc1ccc2c(CC(=O)N[C@@H](C)C(=O)NCC(=O)N[C@@H](Cc3ccccc3)C(=O)N[C@@H](CO)C(=O)N[C@@H](CC(C)C)C(=O)N3CCC[C@H]3C(=O)N[C@@H](C)C(=O)N[C@@H](CCCCNc3ccc([N+](=O)[O-])cc3[N+](=O)[O-])C(=O)N[C@H](CCCNC(=N)N)C(N)=O)cc(=O)oc2c1) [Substrate e]
Cath D [1]
  cleavage sites by Cath D: two minor cleavage sites were identified, one is between the P1 and P1’ sites (-Leu^5-Pro^6-) and a secondary site was found between P3 and P4 positions (-Gly^2-Phe^3-)
Cath E
  Kcat/Km (catalytic efficiency), Cath E: 16.7 µM^−1.S^−1
Cath D [2]; up to 54 nM Cath D, same measurement conditions (50 mM sodium acetate pH 4.0)
  Kcat/Km (catalytic efficiency), Cath D: NM ^§
Cath D [2]; up to 54 nM of Cath D, 50 mM sodium acetate pH 4.0
  cleavage by Cath D: no measurable cleavage
